The test system of data set [1] is Plasmodium falciparum. Nature of the data set: Antiplasmodial activity against D-sorbitol synchronized ring stage of chloroquine-resistant Plasmodium falciparum W2 assessed as parasite growth inhibition measured after 48 hrs by YOYO-1 dye based FACSort flow cytometry analysis. Type of data set: functional, organism-based. The note with it: W2, 48 h. (In general: Flow cytometry measures light scatter and fluorescence of single cells or particles in a stream.)

In a further data set the test system is Vero. Nature of the data set: Cytotoxicity against African green monkey Vero cells measured after 24 hrs by resazurin dye based fluorescence assay. The note with it: Chlorocebus sabaeus. Type of data set: cell-based. (In general: Alamar Blue is a resazurin reagent that responds to reducing activity.)
Data set [2] in a line: Selectivity index, ratio of IC50 for African green monkey Vero cells to IC50 for D-sorbitol synchronized ring stage of chloroquine-resistant Plasmodium falciparum W2. Type of data set: toxicity. As to conditions: read-out: Ratio IC50.
Data set [3] has as its system Heme. Briefly: Binding affinity to monomeric heme assessed as heme-compound complex formation at 1:1 ratio in aqueous DMSO solution at 5 micromol by mass spectrometry analysis.
The test system of data set [4] is Heme. Briefly: Binding affinity to monomeric heme assessed as decrease in band intensity in MES buffer in aqueous DMSO solution at pH 5.6 by UV-vis spectrophotometric titration analysis. In outline: (§1)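 Monomeric hemin (12 μM) in aqueous DMSO with 0.02 M MES, pH 5.6, was titrated with compound at 0–16 μM. Loss of the 401 nm monomeric-heme absorbance was monitored by UV-vis. Binding constant (log K) came from nonlinear least-squares fitting of the titration curves, with a DMSO solvent control.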

The test system of data set [5] is Heme. Briefly: Binding affinity to monomeric heme assessed as decrease in band intensity in HEPES buffer in aqueous DMSO solution at pH 7.4 by UV-vis spectrophotometric titration analysis. In outline:
(§2)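 Monomeric hemin (12 μM) in 40% DMSO with 0.02 M HEPES, pH 7.4, was titrated with compound at 0–18 μM. The drop in the 401 nm monomeric-heme band was followed by UV-vis. Log K was obtained by nonlinear least-squares fitting of the titration curves. A DMSO solvent control was included.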

The test system of data set [6] is Plasmodium falciparum. Briefly: Potency index, ratio of chloroquine IC50 to compound IC50 for antiplasmodial activity against D-sorbitol synchronized ring stage of chloroquine-resistant Plasmodium falciparum W2 assessed as parasite growth inhibition measured after 48 hrs by YOYO-1 dye based FACSort flow cytometry analysis. The class given is functional.
For data set [7], the system named is Heme. Nature of the data set: Binding affinity to monomeric heme assessed as binding constant in HEPES buffer in aqueous DMSO solution at pH 7.4 by UV-vis spectrophotometric titration analysis. The method, boiled down:
as §2

Data set [8] has as its system Heme. Nature of the data set: Binding affinity to monomeric heme assessed as binding constant in MES buffer in aqueous DMSO solution at pH 5.6 by UV-vis spectrophotometric titration analysis. In outline: as §1
Data set [9] concerns Heme. Briefly: Binding affinity to monomeric heme assessed as heme-compound complex formation by measuring shifting and broadening of the peaks by 1H-NMR analysis.
In data set [10] the test system is Plasmodium falciparum. Nature of the data set: Antiplasmodial activity against sorbitol synchronized CQ-resistant Plasmodium falciparum W2 assessed as parasite growth inhibition after 48 hrs by SYBR Green I-based fluorescence assay. As to conditions: W2, 48 h.

28 compounds from ChEMBL document CHEMBL4334549, “Functionalized Naphthalimide-4-aminoquinoline Conjugates as Promising Antiplasmodials, with Mechanistic Insights” (ACS Med Chem Lett, 2020) can be followed below.

Active and inactive are the calls of the source. No cut-off for these calls is given here.

By IC50 is commonly meant the concentration at which inhibition is half-maximal.

In the case of `O=C1c2cccc3cccc(c23)C(=O)N1CCNc1ccnc2cc(Cl)ccc12`, the figures for the IC50 with Plasmodium falciparum [1] and with Vero were 0.056 µM and 249 µM, respectively. The selectivity ratio in [2] came out at 4440.
Taken in the same sequence, the figures for `O=C1c2cccc3c(N4CCCCC4)ccc(c23)C(=O)N1CCCCCCNc1ccnc2cc(Cl)ccc12` were 0.13 µM, 185 µM and 1420.
For the compound `O=C1c2cccc3c(N4CCN(CCO)CC4)ccc(c23)C(=O)N1CCNc1ccnc2cc(Cl)ccc12`, the IC50 in the data set with Plasmodium falciparum [1] is 0.0411 µM; in the data set with Vero, 45.2 µM. The selectivity ratio in data set [2] was 1100.
Taken in the same sequence, the figures for `O=C1c2cccc3c(N4CCOCC4)ccc(c23)C(=O)N1CCCNc1ccnc2cc(Cl)ccc12` were 0.0669 µM, 69 µM and 1030.
Taken in the same sequence, the figures for `O=C1c2cccc3c(N4CCN(CCO)CC4)ccc(c23)C(=O)N1CCCCCCCCNc1ccnc2cc(Cl)ccc12` were 0.215 µM, 171 µM and 797.
`O=C1c2cccc3c(N4CCN(CCO)CC4)ccc(c23)C(=O)N1CCCNc1ccnc2cc(Cl)ccc12`: the result with Heme [3], in the data set on Heme [4], in the data set on Heme [5] and with Heme [9] was Active. For the same compound, the 50% inhibitory concentration (IC50) in the data set with Plasmodium falciparum [1] came out at 0.0154 µM; in the data set on Vero, 64.8 µM. In addition, in the data set on Plasmodium falciparum [6], the “Ratio IC50” value stood at 15. Further, the log K in the data set on Heme [7] stood at 6.33; with Heme [8], 6.06. The selectivity ratio in data set [2] stood at 4190.
Consider `O=C1c2cccc3c(N4CCCCC4)ccc(c23)C(=O)N1CCCNc1ccnc2cc(Cl)ccc12`, for which the IC50 worked out at 0.0512 µM in the data set on Plasmodium falciparum [1] and 200 µM in the data set with Vero. Also, the selectivity ratio in data set [2] turned out to be 3910.
For `O=C1c2cccc3c(N4CCOCC4)ccc(c23)C(=O)N1CCCCCCCCNc1ccnc2cc(Cl)ccc12`, the values for the IC50 in the data set on Plasmodium falciparum [1] and in the data set on Vero were 3.97 µM and 175 µM, respectively. The selectivity ratio in [2] was 44.1.
The matching figures for `O=C1c2cccc3c(N4CCCCC4)ccc(c23)C(=O)N1CCCCNc1ccnc2cc(Cl)ccc12`: 0.0961 µM, 33.8 µM and 352.
`CC(C)[C@@H](C(=O)N[C@H](Cc1ccccc1)[C@@H](O)CN1CCN(Cc2ccc(Br)cc2)CC1)N1C(=O)c2ccccc2C1=O`: the IC50 in the data set on Plasmodium falciparum [10] was found to be 3.01 µM.
Take `O=C1c2cccc3c(Br)ccc(c23)C(=O)N1CCNc1ccnc2cc(Cl)ccc12`: the results for the IC50 in the data set with Plasmodium falciparum [1] and in the data set with Vero were 0.053 µM and 7.79 µM, respectively. Besides, the selectivity ratio in [2] was 147.
The matching figures for `O=C1c2cccc3cccc(c23)C(=O)N1CCCCCCCCNc1ccnc2cc(Cl)ccc12`: 0.357 µM, 206 µM and 576.
Turning to `O=C1c2cccc3c(N4CCN(CCO)CC4)ccc(c23)C(=O)N1CCCCCCNc1ccnc2cc(Cl)ccc12`, the results for the concentration for half-maximal inhibition (IC50) in the data set with Plasmodium falciparum [1] and in the data set on Vero were 0.12 µM and 13.1 µM, respectively. In addition, the selectivity ratio in [2] is 109.
Regarding `O=C1c2cccc3c(Br)ccc(c23)C(=O)N1CCCCCCNc1ccnc2cc(Cl)ccc12`, the IC50 with Plasmodium falciparum [1] was found to be 0.162 µM; in the data set on Vero, 186 µM. Besides, the selectivity ratio in data set [2] stood at 1150.
`O=C1OC(=O)c2cccc3cccc1c23` [1,8-NAPHTHALIC ANHYDRIDE]: the 50% inhibitory concentration (IC50) is above 10 µM in the data set on Plasmodium falciparum [1] and 505 µM with Vero.
Taken in the same sequence, the figures for `O=C1OC(=O)c2ccc(Br)c3cccc1c23` were above 10 µM and 361 µM.
With `O=C1c2cccc3c(N4CCCCC4)ccc(c23)C(=O)N1CCCCCCCCNc1ccnc2cc(Cl)ccc12`, the IC50 came to 0.438 µM in the data set with Plasmodium falciparum [1] and 176 µM with Vero. Also, in data set [2], the selectivity ratio turned out to be 401.
`O=C1c2cccc3cccc(c23)C(=O)N1CCCCCCNc1ccnc2cc(Cl)ccc12`: the IC50 in the data set on Plasmodium falciparum [1] was 0.39 µM; in the data set with Vero it was 218 µM. Also, in [2], the selectivity ratio came to 560.
Turning to `O=C1c2cccc3c(N4CCOCC4)ccc(c23)C(=O)N1CCNc1ccnc2cc(Cl)ccc12`, the half-inhibitory concentration (IC50) with Plasmodium falciparum [1] was 0.121 µM; with Vero it was 26.8 µM. For the same compound, the selectivity ratio in [2] worked out at 221.
The matching figures for `O=C1c2cccc3cccc(c23)C(=O)N1CCCCNc1ccnc2cc(Cl)ccc12`: 0.0407 µM, 7.58 µM and 186.
In the case of `O=C1c2cccc3c(N4CCOCC4)ccc(c23)C(=O)N1CCCCCCNc1ccnc2cc(Cl)ccc12`, the IC50 in the data set with Plasmodium falciparum [1] was 0.0842 µM; in the data set on Vero, 184 µM.
Regarding `O=C1c2cccc3cccc(c23)C(=O)N1CCCNc1ccnc2cc(Cl)ccc12`, the half-maximal inhibitory concentration (IC50) in the data set on Plasmodium falciparum [1] stood at 0.147 µM; in the data set on Vero it was 3.14 µM. Moreover, the selectivity ratio in [2] turned out to be 21.4.
Take `O=C1c2cccc3c(Br)ccc(c23)C(=O)N1CCCCCCCCNc1ccnc2cc(Cl)ccc12`: the IC50 was 0.562 µM with Plasmodium falciparum [1] and 177 µM with Vero. For the same compound, the selectivity ratio in data set [2] was 315.
Consider `O=C1c2cccc3c(Br)ccc(c23)C(=O)N1CCCCNc1ccnc2cc(Cl)ccc12`, for which the IC50 in the data set with Plasmodium falciparum [1] is 0.0533 µM; in the data set on Vero it was 13.9 µM. Besides, the selectivity ratio in data set [2] worked out at 262.
As to `O=C1c2cccc3c(N4CCOCC4)ccc(c23)C(=O)N1CCCCNc1ccnc2cc(Cl)ccc12`, the results for the IC50 with Plasmodium falciparum [1] and in the data set with Vero were 0.237 µM and 12.5 µM, respectively. Further, the selectivity ratio in data set [2] worked out at 52.6.
For `O=C1c2cccc3c(N4CCN(CCO)CC4)ccc(c23)C(=O)N1CCCCNc1ccnc2cc(Cl)ccc12`, the IC50 in the data set on Plasmodium falciparum [1] was 0.0201 µM; in the data set on Vero, 31.9 µM. In data set [2], the selectivity ratio came out at 1580.
Turning to `O=C1c2cccc3c(N4CCCCC4)ccc(c23)C(=O)N1CCNc1ccnc2cc(Cl)ccc12`, the results for the half-inhibitory concentration (IC50) in the data set on Plasmodium falciparum [1] and with Vero were 0.149 µM and 126 µM, respectively. Besides, the selectivity ratio in [2] is 851.
The matching figures for `O=C1c2cccc3c(Br)ccc(c23)C(=O)N1CCCNc1ccnc2cc(Cl)ccc12`: 0.0597 µM, 10.7 µM and 179.
